Assay results: ChEMBL document CHEMBL4316610, “Synthesis and Biological Studies of (+)-Liquiditerpenoic Acid A (Abietopinoic Acid) and Representative Analogues: SAR Studies” (J Nat Prod, 2019)
The source made the active and inactive calls. The calls are words filed in the database; no cut-off is given here.

What was measured:
[1] = target: T1, GABA-A receptor; alpha-1/beta-2/gamma-2 (Homo sapiens) (UniProt P14867+P47870+P18507); experiment: Modulation of recombinant wild type GABAA receptor alpha1beta2gamma2S (unknown origin) expressed in Xenopus laevis oocytes assessed as increase in GABA-evoked chloride current at 100 uM at -70 mV holding potential by two-microelectrode voltage clamp assay relative to control; format: cell-based
Method in brief: (§1)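 Two-microelectrode voltage clamp at -70 mV on Xenopus laevis oocytes expressing α1β2γ2S GABA-A receptors. GABA EC5 (4-5 μM), set individually for each oocyte, applied for 20 s alone, then co-applied with compound at 10 or 100 μM. Potentiation of GABA-evoked current is reported. Dehydroabietic acid served as positive control. Mean ± SEM from at least three oocytes and two oocyte batches.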

HBL-100 = experiment: Antiproliferative activity against human HBL100 cells after 48 hrs by SRB assay; format: functional; settings: HBL-100, 48 h
[2] = Selectivity index, ratio of CC50 for mouse J774 cells to IC50 for Leishmania guyanensis 141/93 promastigotes; format: toxicity; settings: read-out: Ratio CC50/IC50
Leishmania infantum [3] = experiment: Antileishmanial activity against Leishmania infantum MCAN/ES/96/BCN150 promastigotes after 48 hrs by resazurin dye-based fluorometric analysis; format: functional, organism-based; settings: Leishmania infantum, MCAN/ES/96/BCN150, 48 h; read-out: IC50
Method in brief: (§2)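 The IC50 is taken as the compound concentration giving a 50% reduction in parasites, reported with SD.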

[4] = Selectivity index, ratio of CC50 for mouse J774 cells to IC50 for Leishmania amazonensis MHOM/Br/79/Mari promastigotes; format: toxicity; settings: read-out: Ratio CC50/IC50
[5] = target: T1, GABA-A receptor; alpha-1/beta-2/gamma-2 (Homo sapiens); experiment: Modulation of recombinant wild type GABAA receptor alpha1beta2gamma2S (unknown origin) expressed in Xenopus laevis oocytes assessed as increase in GABA-evoked chloride current at 10 uM at -70 mV holding potential by two-microelectrode voltage clamp assay relative to control; format: cell-based; method in brief: as §1
Leishmania amazonensis [6] = experiment: Antileishmanial activity against Leishmania amazonensis MHOM/Br/79/Mari amastigotes infected in mouse J774 cells after 48 hrs by resazurin dye-based fluorometric analysis; format: functional, organism-based; settings: J774, 48 h
HeLa = experiment: Antiproliferative activity against human HeLa cells after 48 hrs by SRB assay; format: functional
[7] = Selectivity index, ratio of CC50 for mouse J774 cells to IC50 for Leishmania infantum MCAN/ES/96/BCN150 amastigotes infected in mouse J774 cells; format: toxicity, cell-based; settings: read-out: Ratio CC50/IC50
Method in brief: (§3)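 CC50: concentration giving 50% reduction of viability in treated cells relative to untreated; IC50: concentration giving 50% reduction in parasites; SI = CC50/IC50.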

Leishmania guyanensis [8] = experiment: Antileishmanial activity against Leishmania guyanensis 141/93 promastigotes after 48 hrs by resazurin dye-based fluorometric analysis; format: functional, organism-based; settings: Leishmania guyanensis, 141/93, 48 h; read-out: IC50; method in brief: as §2
[9] = Selectivity index, ratio of CC50 for mouse J774 cells to IC50 for Leishmania donovani MHOM/IN/80/DD8 promastigotes; format: toxicity; settings: read-out: Ratio CC50/IC50
[10] = Selectivity index, ratio of CC50 for mouse J774 cells to IC50 for Leishmania infantum MCAN/ES/96/BCN150 promastigotes; format: toxicity; settings: read-out: Ratio CC50/IC50
SW1573 = experiment: Antiproliferative activity against human SW1573 cells after 48 hrs by SRB assay; format: functional; settings: SW1573, 48 h
Leishmania amazonensis [11] = experiment: Antileishmanial activity against Leishmania amazonensis MHOM/Br/79/Mari promastigotes after 48 hrs by resazurin dye-based fluorometric analysis; format: functional, organism-based; settings: Leishmania amazonensis, MHOM/Br/79/Mari, 48 h; read-out: IC50; method in brief: as §2
Leishmania infantum [12] = experiment: Antileishmanial activity against Leishmania infantum MCAN/ES/96/BCN150 amastigotes infected in mouse J774 cells after 48 hrs by resazurin dye-based fluorometric analysis; format: functional, organism-based; settings: MCAN/ES/96/BCN150, J774, 48 h
T47D = experiment: Antiproliferative activity against human T47D cells after 48 hrs by SRB assay; format: functional
WiDr = experiment: Antiproliferative activity against human WiDr cells after 48 hrs by SRB assay; format: functional
Leishmania donovani = experiment: Antileishmanial activity against Leishmania donovani MHOM/IN/80/DD8 promastigotes after 48 hrs by resazurin dye-based fluorometric analysis; format: functional, organism-based; settings: Leishmania donovani, MHOM/IN/80/DD8, 48 h; method in brief: as §2
A549 = experiment: Antiproliferative activity against human A549 cells after 48 hrs by SRB assay; format: functional; settings: A549, 48 h
[13] = Selectivity index, ratio of CC50 for mouse J774 cells to IC50 for Leishmania amazonensis MHOM/Br/79/Mari amastigotes infected in mouse J774 cells; format: toxicity, cell-based; settings: read-out: Ratio CC50/IC50; method in brief: as §3
[14] = Cytotoxicity against mouse J774 cells assessed as reduction in cell viability after 48 hrs by resazurin dye-based fluorometric analysis
Method in brief: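 The CC50 is taken as the concentration giving a 50% reduction in cell viability of treated cultures compared with untreated cells.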

[15] = target: T1, GABA-A receptor; alpha-1/beta-2/gamma-2 (Homo sapiens); experiment: (§4) Modulation of recombinant wild type GABAA receptor alpha1beta2gamma2S (unknown origin) expressed in Xenopus laevis oocytes assessed as increase in GABA-evoked chloride current at -70 mV holding potential by two-microelectrode voltage clamp assay; format: cell-based
Method in brief: (§5)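 Two-microelectrode voltage clamp of Xenopus laevis oocytes expressing α1β2γ2S GABA_A receptors, held at -70 mV. GABA EC5 (4-5 μM), determined individually for each oocyte, applied for 20 s alone or co-applied with compound at 10 and 100 μM; potentiation of GABA-evoked current measured. Dehydroabietic acid as positive control; mean ± SEM from at least three oocytes and two oocyte batches.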

[16] = target: T2, GABA-A receptor; alpha-1/beta-2/gamma-2 (Homo sapiens, UniProt P14867+P18507+P47870); experiment: as §4; format: cell-based; method in brief: as §5
T2 sequence (P14867 whole entry): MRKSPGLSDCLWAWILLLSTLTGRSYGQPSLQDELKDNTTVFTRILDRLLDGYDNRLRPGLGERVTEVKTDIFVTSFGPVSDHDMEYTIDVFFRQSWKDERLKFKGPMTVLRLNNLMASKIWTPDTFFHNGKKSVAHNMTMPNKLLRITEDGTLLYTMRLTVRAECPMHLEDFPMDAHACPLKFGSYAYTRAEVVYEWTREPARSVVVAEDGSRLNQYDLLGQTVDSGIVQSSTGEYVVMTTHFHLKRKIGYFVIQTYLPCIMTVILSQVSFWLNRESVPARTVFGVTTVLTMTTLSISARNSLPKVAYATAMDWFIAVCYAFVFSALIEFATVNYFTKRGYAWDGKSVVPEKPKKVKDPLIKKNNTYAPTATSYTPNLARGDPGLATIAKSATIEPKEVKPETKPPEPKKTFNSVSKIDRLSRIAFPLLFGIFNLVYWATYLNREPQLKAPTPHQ
T2 sequence (P47870 whole entry): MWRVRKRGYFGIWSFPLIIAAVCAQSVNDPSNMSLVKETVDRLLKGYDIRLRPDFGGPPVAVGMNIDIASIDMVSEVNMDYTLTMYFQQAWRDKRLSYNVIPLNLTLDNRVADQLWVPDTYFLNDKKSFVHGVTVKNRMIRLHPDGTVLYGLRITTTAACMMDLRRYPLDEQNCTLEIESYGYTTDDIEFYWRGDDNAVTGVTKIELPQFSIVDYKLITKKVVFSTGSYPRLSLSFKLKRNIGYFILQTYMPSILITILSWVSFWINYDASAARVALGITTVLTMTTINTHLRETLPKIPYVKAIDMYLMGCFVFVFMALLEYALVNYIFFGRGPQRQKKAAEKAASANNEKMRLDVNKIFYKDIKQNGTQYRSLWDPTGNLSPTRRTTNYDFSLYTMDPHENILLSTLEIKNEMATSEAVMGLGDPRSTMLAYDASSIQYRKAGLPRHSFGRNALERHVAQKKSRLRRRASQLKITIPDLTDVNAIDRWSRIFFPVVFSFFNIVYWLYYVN
T2 sequence (P18507 whole entry): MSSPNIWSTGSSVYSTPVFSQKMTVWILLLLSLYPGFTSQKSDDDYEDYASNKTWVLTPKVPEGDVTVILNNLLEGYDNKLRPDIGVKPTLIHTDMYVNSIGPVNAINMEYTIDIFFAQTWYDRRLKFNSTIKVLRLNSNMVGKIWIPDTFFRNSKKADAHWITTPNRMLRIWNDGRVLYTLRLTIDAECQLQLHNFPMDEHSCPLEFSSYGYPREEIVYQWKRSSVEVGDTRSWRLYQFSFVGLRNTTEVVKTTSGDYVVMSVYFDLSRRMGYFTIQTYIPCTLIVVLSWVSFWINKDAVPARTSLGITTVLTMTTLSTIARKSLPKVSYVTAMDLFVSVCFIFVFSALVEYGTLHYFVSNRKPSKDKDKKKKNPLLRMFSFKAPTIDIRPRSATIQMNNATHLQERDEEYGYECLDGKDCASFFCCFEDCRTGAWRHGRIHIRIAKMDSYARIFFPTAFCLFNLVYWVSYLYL

NALM-6 [17] = experiment: Antiproliferative activity against human NALM6 cells after 72 hrs by CellTiter-Glo luminescent cell viability assay; format: functional, cell-based; settings: NALM-6, 72 h
SUP-B15 = experiment: Antiproliferative activity against human SUP-B15 cells after 72 hrs by CellTiter-Glo luminescent cell viability assay; format: functional, cell-based; settings: SUP-B15, 72 h
NALM-6 [18] = experiment: Induction of apoptosis in human NALM6 cells after 24 hrs by Annexin V-FITC/propidium iodide staining-based flow cytometric analysis; format: functional, cell-based
Method in brief: (§6)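 Phosphatidylserine exposure read by Annexin V-FITC/propidium iodide flow cytometry; DNA content by PI staining for cell-cycle distribution.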

NALM-6 [19] = experiment: Cell cycle arrest in human NALM6 cells assessed as accumulation at G2/M phase at 10 uM after 24 hrs by propidium iodide staining-based flow cytometric analysis; format: functional; method in brief: as §6
KOPN-8 [20] = experiment: Antiproliferative activity against human KOPN8 cells after 72 hrs by CellTiter-Glo luminescent cell viability assay; format: functional, cell-based; settings: KOPN-8, 72 h
NALM-6 [21] = experiment: Cell cycle arrest in human NALM6 cells assessed as accumulation at G0/G1 phase at 10 uM after 24 hrs by propidium iodide staining-based flow cytometric analysis; format: functional; method in brief: as §6
KOPN-8 [22] = experiment: Induction of apoptosis in human KOPN8 cells assessed as late apoptotic cells at 20 uM after 32 hrs by Annexin V-FITC/propidium iodide staining-based flow cytometric analysis relative to control; format: functional
Leishmania guyanensis [23] = experiment: Potency index, ratio of miltefosine IC50 to compound IC50 for Leishmania guyanensis 141/93 promastigotes after 48 hrs by resazurin dye-based fluorometric analysis; format: functional
[24] = Antiproliferative activity against mouse leukemia cells overexpressing BCR/ABL after 72 hrs by CellTiter-Glo luminescent cell viability assay; format: functional, cell-based
BJ = experiment: Antiproliferative activity against human BJ cells after 72 hrs by CellTiter-Glo luminescent cell viability assay; format: ADME, cell-based
UoC-B1 = experiment: Antiproliferative activity against human UOCB1 cells after 72 hrs by CellTiter-Glo luminescent cell viability assay; format: functional, cell-based; settings: UoC-B1, 72 h
[25] = read-out: log(1/IC50) (converted)

| SMILES | Activity [1] | selectivity ratio [2] | IC50 (Leishmania infantum [3]) | selectivity ratio [4] | Activity [5] | IC50 (Leishmania guyanensis [8]) | selectivity ratio [9] | selectivity ratio [10] | IC50 (Leishmania amazonensis [11]) | IC50 (Leishmania donovani; read-out: IC50) | IC50 (Leishmania donovani; [25]) | CC50 at 48 h [14] | further results |
| --- | --- | --- | --- | --- | --- | --- | --- | --- | --- | --- | --- | --- | --- |
| COC(=O)[C@]1(C)CCC[C@]2(C)c3cc(C(C)=O)c(C(C)C)cc3CC[C@@H]12 | -2.9% | 9.1 | 2.5 µM | 11.2 | 2.7% | 14.2 µM | 8.8 | 51.8 | 11.6 µM | 14.8 µM | 14.8 µM | 130 µM | GI50 (HBL-100): 15 µM; IC50 (Leishmania amazonensis [6]): 31.4 µM; GI50 (HeLa): 11 µM; selectivity ratio [7]: 3.5; GI50 (SW1573): 11 µM; IC50 (Leishmania infantum [12]): 37.2 µM; GI50 (T47D): 10 µM; GI50 (WiDr): 17 µM; GI50 (A549): 18 µM; selectivity ratio [13]: 4.1 |
| CC(C)C1=CC2=CC[C@H]3[C@](C)(C(=O)O)CCC[C@]3(C)C2CC1 (some centres undefined) | 841% | – | – | – | 187% | – | – | – | – | – | – | – | Emax [15]: 398%; EC50 [16]: 8.7 µM |
| COC(=O)[C@]1(C)CCC[C@]2(C)c3cc(OC(C)=O)c(C(C)C)cc3C(=O)C[C@@H]12 | 46.7% | 13.6 | 0.7 µM | 27.4 | -1% | 1.3 µM | 4.1 | 25.4 | 0.65 µM | 4.4 µM | 4.38 µM | 17.8 µM | EC50 (NALM-6 [17]): 10.7 µM; EC50 (SUP-B15): 21.7 µM; Activity (NALM-6 [18]): Dose-dependent effect; Activity (NALM-6 [19]): Active; EC50 (KOPN-8 [20]): 18.5 µM; Activity (NALM-6 [21]): Active; Activity (KOPN-8 [22]): >85%; Ratio IC50 (Leishmania guyanensis [23]): 13; EC50 [24]: 12.2 µM; EC50 (BJ): Non-Toxic; EC50 (UoC-B1): > 40 µM |
